Assay results from ChEMBL document CHEMBL3576824, “Phenolic diterpenoid derivatives as anti-influenza a virus agents” (ACS Med Chem Lett, 2015).
Activity calls are given as the source filed them.

These compounds were tested on Influenza A virus (assay: Antiviral activity against oseltamivir/amantadine-resistant Influenza A virus (A/Puerto Rico/8/1934(H1N1)) infected in MDCK cells assessed as protection against virus-induced cytocidal effect after 48 hrs by CellTiter-Glo assay). Details: Influenza A virus, A/Puerto Rico/8/1934(H1N1), MDCK, 48 h; read-out: EC50.
Assay type: functional, organism-based
How it was run: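 Cytocidal protection assay in MDCK cells. EC50 is the concentration (μM) protecting cells by 50% from the virus's cytocidal effect, given as mean ± SD from at least three independent tests.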

SMILES	EC50
COC(=O)[C@@]1(C)CCC[C@]2(C)c3cc(OC)ccc3C(=O)C[C@@H]12	3600 nM
NC12CC3CC(CC(C3)C1)C2 [AMANTADINE]	> 20000 nM
C[C@]1(C(=O)OCc2ccccc2)CCC[C@]2(C)c3cc(OC(=O)CCC(=O)O)ccc3CC[C@@H]12	> 6500 nM
CCOC(=O)C1=C[C@@H](OC(CC)CC)[C@H](NC(C)=O)[C@@H](N)C1 [OSELTAMIVIR]	> 20000 nM
COC(=O)[C@@]1(C)CCC[C@]2(C)c3cc(O)ccc3CC[C@@H]12	160 nM
COC(=O)[C@@]1(C)CCC[C@]2(C)c3cc(OC(=O)C(C)C)ccc3CC[C@@H]12	320 nM
COC(=O)[C@@]1(C)CCC[C@]2(C)c3cc(OC(C)=O)ccc3CC[C@@H]12	140 nM
C=CC(=O)Oc1ccc2c(c1)[C@@]1(C)CCC[C@](C)(C(=O)OCc3ccccc3)[C@@H]1CC2	480 nM
COC(=O)[C@@]1(C)CCC[C@]2(C)c3cc(OC(=O)CCBr)ccc3CC[C@@H]12	210 nM
C=CC(=O)Oc1ccc2c(c1)[C@@]1(C)CCC[C@](C)(C(=O)NC)[C@@H]1CC2	> 29300 nM
COC(=O)[C@@]1(C)CCC[C@]2(C)c3cc(OC(=O)CCC(=O)O)ccc3CC[C@@H]12	180 nM
COC(=O)[C@@]1(C)CCC[C@]2(C)c3cc(OC(=O)CCCBr)ccc3CC[C@@H]12	570 nM
CC(C)c1c(O)ccc2c1CC[C@H]1C(C)(C)CCC[C@]21C [TOTAROL]	3500 nM
C=CC(=O)Oc1ccc2c(c1)[C@@]1(C)CCC[C@](C)(C(=O)OC)[C@@H]1CC2	640 nM
COC(=O)[C@@]1(C)CCC[C@]2(C)c3cc(OC(=O)C4CC4)ccc3CC[C@@H]12	150 nM
COC(=O)[C@@]1(C)CCC[C@]2(C)c3cc(OC(=O)CCCC(=O)O)ccc3CC[C@@H]12	370 nM
COC(=O)[C@@]1(C)CCC[C@]2(C)c3cc(OCCC(=O)O)ccc3CC[C@@H]12	> 25000 nM
C[C@]1(C(=O)O)CCC[C@]2(C)c3cc(O)ccc3CC[C@@H]12 [PODOCARIC ACID]	18200 nM
C[C@]1(C(=O)O)CCC[C@]2(C)c3cc(OC(=O)CCC(=O)O)ccc3CC[C@@H]12	18700 nM
COC(=O)[C@@]1(C)CCC[C@]2(C)c3cc(OC)ccc3CC[C@@H]12	730 nM
COC(=O)[C@@]1(C)CCC[C@]2(C)c3cc(OC(=O)CCCCCBr)ccc3CC[C@@H]12	190 nM
COC(=O)[C@@]1(C)CCC[C@]2(C)c3cc(OC(=O)C(C)F)ccc3CC[C@@H]12 (stereo not given in full)	150 nM
CNC(=O)[C@@]1(C)CCC[C@]2(C)c3cc(O)ccc3CC[C@@H]12	> 34800 nM
COC(=O)[C@@]1(C)CCC[C@]2(C)c3cc(OC(=O)CCCCBr)ccc3CC[C@@H]12	420 nM
C[C@]1(C(=O)OCc2ccccc2)CCC[C@]2(C)c3cc(O)ccc3CC[C@@H]12	1590 nM

Same assay, conditions: mdck

SMILES	EC50
C[C@]1(C(=O)OCc2ccccc2)CCC[C@]2(C)c3cc(OCCC(=O)O)ccc3CC[C@@H]12	Not Active

Each compound was assayed on Influenza A virus (assay: Antiviral activity against oseltamivir/amantadine-resistant Influenza A virus (A/Puerto Rico/8/1934(H1N1)) assessed as inhibition of viral infectivity in MDCK cells at 10 uM after 6 hrs by FITC conjugated anti-NP antibodies/DAPI staining-based confocal microscopic analysis). Details: not given.
Assay type: functional, organism-based
How it was run: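 MDCK cells were infected at MOI = 1 in the presence of 10 μM compound for 6 h. Infected cells were stained with FITC-conjugated anti-NP antibody, with DAPI as nuclear stain, and imaged by confocal microscopy. Infected cells without compound served as control.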

SMILES	inhibition
COC(=O)[C@@]1(C)CCC[C@]2(C)c3cc(OC(=O)CCBr)ccc3CC[C@@H]12	Active
CC(C)c1c(O)ccc2c1CC[C@H]1C(C)(C)CCC[C@]21C [TOTAROL]	Active

These compounds were tested on Influenza A virus (A/Puerto Rico/8/1934(H1N1)) (assay: Inhibition of oseltamivir/amantadine-resistant Influenza A virus (A/Puerto Rico/8/1934(H1N1)) hemagglutinin-mediated hemolysis of chicken RBC preincubated with virus for 30 mins followed by RBC addition measured after 30 mins by microplate reader analysis). Details: not given.
How it was run: (§1)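 Erythrocyte-virus-compound mixture incubated at 37 °C for 30 min, then acidified to pH 5.2 with 0.15 M sodium acetate buffer to trigger HA-mediated hemolysis. OD540 of supernatants was measured. Hemolysis without compound is defined as 100%. Values are averages of two independent tests.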

SMILES	inhibition
C=CC(=O)Oc1ccc2c(c1)[C@@]1(C)CCC[C@](C)(C(=O)OC)[C@@H]1CC2	Dose-dependent effect

The compounds below were run on Influenza A virus (A/Puerto Rico/8/1934(H1N1)) (assay: Inhibition of oseltamivir/amantadine-resistant Influenza A virus (A/Puerto Rico/8/1934(H1N1)) hemagglutinin-mediated hemolysis of chicken RBC at 10 uM preincubated with virus for 30 mins followed by RBC addition measured after 30 mins by microplate reader analysis). Details: not given.
How it was run: as §1

SMILES	inhibition
CCOC(=O)C1=C[C@@H](OC(CC)CC)[C@H](NC(C)=O)[C@@H](N)C1 [OSELTAMIVIR]	inactive
